# Results from different studies.
# Protocols differ between the studies behind these lines.
# Target: Serine/threonine-protein kinase DCLK1 (DCLK1, Homo sapiens, UniProt O15075)
# Method: competition with immobilised ligand
# Residues used in one study (O15075 1-740): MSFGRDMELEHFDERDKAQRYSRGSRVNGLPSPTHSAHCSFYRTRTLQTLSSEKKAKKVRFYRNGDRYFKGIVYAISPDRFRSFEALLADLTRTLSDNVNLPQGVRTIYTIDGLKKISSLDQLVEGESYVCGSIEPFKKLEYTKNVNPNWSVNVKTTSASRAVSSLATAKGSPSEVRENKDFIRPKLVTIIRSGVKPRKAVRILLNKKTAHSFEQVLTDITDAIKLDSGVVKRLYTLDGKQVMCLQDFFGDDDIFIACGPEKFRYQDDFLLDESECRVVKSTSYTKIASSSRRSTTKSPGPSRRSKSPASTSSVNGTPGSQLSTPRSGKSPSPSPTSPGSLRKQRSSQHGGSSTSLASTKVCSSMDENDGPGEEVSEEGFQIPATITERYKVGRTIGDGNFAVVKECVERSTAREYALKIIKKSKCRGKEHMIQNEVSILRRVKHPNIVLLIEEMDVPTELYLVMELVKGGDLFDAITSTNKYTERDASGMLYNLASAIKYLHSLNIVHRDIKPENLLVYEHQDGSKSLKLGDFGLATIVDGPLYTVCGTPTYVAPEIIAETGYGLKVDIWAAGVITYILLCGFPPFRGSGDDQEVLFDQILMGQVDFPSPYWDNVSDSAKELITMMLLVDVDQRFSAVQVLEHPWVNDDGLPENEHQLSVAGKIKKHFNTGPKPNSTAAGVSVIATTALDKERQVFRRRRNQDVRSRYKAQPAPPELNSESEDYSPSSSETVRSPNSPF
Compound,test,conditions,remaining binding
COCCOc1nc(-c2ccc(Cl)nc2)nc2c1CN(C(=O)c1ncn3ccccc13)CC2,cell-free assay,0.1 µM,100%
COc1cnc(Nc2cccc(S(N)(=O)=O)c2)nc1N1CCN(c2ccccc2)CC1,binding,1 µM,92%
O=C(Nc1c[nH]nc1C(=O)NC1CCNCC1)c1cc(F)cc(F)c1,binding,1 µM,79%
O=C(NCCCN1CCOCC1)c1ccc(Nc2nccc(-c3cc4ccccc4s3)n2)cc1,binding,1 µM,88%
CC(C)(C)c1ccc(-c2nc(CBr)nn2-c2cccc(O)c2)cc1,cell-free assay,10 µM,100%
CCN1CCN(Cc2ccc(C(=O)Nc3ccc(C)c(Oc4ccc5c(c4)CC(=O)N5)c3)cc2C(F)(F)F)CC1,binding,1 µM,88%
COc1ccnn2ncc(-c3ccnc(N(C)C)n3)c12,binding,1 µM,80%
CN([C@@H]1CCc2c(CC(=O)O)c3cc(S(C)(=O)=O)ccc3n2C1)S(=O)(=O)c1ccc(F)cc1,cell-free assay,1 µM,79%
O=C(NCCCN1CCOCC1)c1ccc(Nc2ncc(Cl)c(-c3ccc(Cl)s3)n2)cc1,binding,1 µM,56%
COc1cnc(Nc2cccc(S(N)(=O)=O)c2)nc1N1CCN(c2ccccc2)C(=O)C1,binding,1 µM,83%
CN(CCCC(F)(F)F)c1nccc(-c2cnn3ncccc23)n1,binding,1 µM,90%
C[C@@H]1CN(c2ccc3ncc(-c4ccc5[nH]nc(C6CC6)c5c4)n3n2)C[C@H](C)O1,binding,0.5 µM,100%
N[C@@H]1CCN(c2nccc(-c3cnn4ncccc34)n2)C1,binding,1 µM,70%
Nc1c(C(=O)NCc2ccc(C(=O)NCCCC3CCCCC3)cc2)cnn1-c1ccccc1,cell-free assay,0.1 µM,100%
Cc1cnn2ncc(-c3ccnc(N(C)C)n3)c2c1,binding,1 µM,91%
O=C(N1CCS(=O)(=O)CC1)N1C[C@H](c2ccc(OC(F)(F)F)cc2)C[C@H](c2nc(C3CC3)no2)C1,cell-free assay,1 µM,100%
Cc1cnc(Nc2ccc(C(=O)N3CCC(N4CCCC4)CC3)cc2)nc1-c1cc2ccccc2s1,binding,1 µM,68%
Cn1nc(C(=O)NCc2ccc(C(=O)O)cc2)cc1-c1ccc2[nH]ccc2c1,cell-free assay,0.1 µM,88%
COc1ncc2cc3ccccc3nc2c1C#N,cell-free assay,5 µM,98%
Nc1ncc2c(n1)-c1c([nH]c3ccc(C#CC4CC4)cc13)CCCC2,binding,1 µM,100%
C[C@@H]1CCN(c2nccc(-c3cnn4ncccc34)n2)C1,binding,1 µM,84%
CC(C)CC(=O)N1CCc2nc(-c3ccc(Br)cc3)nc(N(C)Cc3ccccc3)c2C1,cell-free assay,0.1 µM,100%
c1cncc(-c2cccc(Nc3nccc(NC4CCCCC4)n3)c2)c1,binding,10 µM,92%
CN(C)c1nccc(-c2cnc3ncccn23)n1,binding,1 µM,61%
CCC(=N\O)/C(C)=C/c1ccc(F)cc1,cell-free assay,1 µM,93%
COc1cc(N2CCN(C)CC2)ccc1Nc1ncc2c(n1)N(C)c1ccccc1C(=O)N2CC(F)(F)F,binding,1 µM,< 10%
